Source: PubChem BioAssay
APP 5'UTR act – activators of APP 5'UTR luciferase reporter, primary screen, SH-SY5Y cells. activation, % at 2 µM. SH-SY5Y APP 5'UTR luciferase reporter, luminescence; zero percent = DMSO vehicle wells. hit rate 1% among 190,000;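 active = activation above a set limit, based on mean plus 3 SD of controls, cut at about 140% in these data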
STAT1 inh – STAT1 signaling inhibitors, primary screen, cell-based, HTS, luciferase reporter | NIH 3T3 STAT1-luciferase reporter, IFN-gamma, luminescence | inhibition, % at 5.5 µM | hit rate 0.35% among 200,000;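 active = inhibition above a set limit, the mean inhibition across all tested compounds plus 3 SD, cut at about 34% in these data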;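 also: 0% = IFN-gamma with DMSO and 100% = IFN-gamma with 300 µM nifuroxazide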
NF-kB neuron act – activators of NF-kB expression in neurons, primary screen, cell-based, HTS; human neuronal cells, NF-kB reporter expression; active compounds read high; hit rate 1.6% among 190,000; AID 1239, 2008; fold change at 12.5 µM; in the data active = fold change above about 3.3
STAT3 activator – IL-6 driven STAT3 reporter potentiators, primary screen, U3A cells, luciferase, luminescence, MLSCN library; hit rate 0.91% among 190,000; activation (% of control), % at 5.6 µM; IL-6 STAT3-luciferase reporter; 100% = signal with IL-6 EC80 alone;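 active = activation above the screen-wide mean of compound activation plus 3 SD, cut at about 130% in these data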;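 also: 0% = background luminescence of wells with medium and substrate only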
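Material: human U3A cells carrying STAT3-luciferase construct. Measured by: reporter luminescence signal. Timing: compound 1 h, then IL-6 6 h at 37 °C.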
STAT3 inh – IL-6 driven STAT3 reporter inhibitors, primary screen, U3A cells, luciferase, luminescence, MLSCN library; IL-6 STAT3-luciferase reporter; host cell line lacks STAT1; inhibition, % at 5.5 µM; hit rate 0.89% among 190,000; AID 862, 2007;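 active = inhibition above the mean inhibition across all screened compounds plus 3 SD, cut at about 44% in these data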;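 also: 0% = DMSO only wells and 100% = 100 µM nifuroxazide control wells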
STAT1 act – STAT1 signaling activators, primary screen, cell-based, HTS, luciferase reporter | NIH 3T3 STAT1-luciferase reporter, IFN-gamma, luminescence; 100% = IFN-gamma alone, no compound | activation (% of control), % at 5.5 µM | hit rate 2.6% among 200,000;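 active = activation above the screen-wide mean activation plus 3 SD, cut at about 130% in these data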;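 also: raw ratio to IFN-gamma control signal so 100% means no change and 0% no light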
* marks the source's active call; other numbers are inactive results. An excerpt weighted towards active compounds, which were near 4.9% of everything screened.

SMILES | APP 5'UTR act | STAT1 inh | NF-kB neuron act | STAT3 activator | STAT3 inh | STAT1 act
Cc1ccc(N=Nc2c(O)n(CN3CCOCC3)c3ccccc23)cc1 | 167* | -70 | 2.9 | 137* | -39 | 163*
Oc1csc(Cc2nc(-c3ccccc3F)cs2)n1 | 18 | -49 | 1.9 | 106 | 6 | 144*
Cc1ccc2oc(-c3ccccc3)nc2c1 | 39 | -49 | 2.5 | 91 | 11 | 134*
COc1ccc(C2=C(C#N)C(=O)OC2)cc1 | 2 | 36* | 1.1 | 97 | 6 | 68
Cc1c(C(=O)NCc2ccc3c(c2)OCO3)cccc1[N+](=O)[O-] | -22 | 2 | 1 | 96 | 6 | 98
Cc1ccc(NC(=S)N/N=C2\CCCCC2C)cc1 (stereo not given) | 31 | -7 | 1.1 | 103 | -4 | 107
Cc1ccc(Nc2nc(CSc3nnc(-c4cccs4)o3)cs2)cc1 | 9 | -14 | 1.6 | 104 | 0 | 113
O=C(Nc1sc2c(c1C(=O)O)CCCC2)c1cccs1 | 68 | -24 | 2 | 107 | -5 | 122
COc1ccc(C(=O)N/N=C(\c2ccccc2)c2ccccn2)cc1 | -78 | -1 | 3.2 | 94 | 7 | 100
CC1CCN(c2ccc(C(=O)NCCc3ccccc3)cn2)CC1 | 31 | -33 | 1.6 | 111 | -8 | 132*
COC(=O)c1cc(NC(=O)c2c(F)c(F)c(F)c(F)c2F)cc(C(=O)OC)c1 | -3 | -5 | 0.61 | 104 | -2 | 104
CC(NC(=O)CCSc1nc(-c2ccc3c(c2)OCO3)cc(C(F)(F)F)n1)c1ccccc1 (stereo not given) | 1 | 9 | 1.3 | 89 | 16 | 92
O=C(CCCCN1CCCCC1)c1ccc2c(c1)Cc1ccccc1-2 | 25 | 11 | 0.91 | 107 | -2 | 90
CC1CCN(c2ccc(NC(=O)Cc3ccccc3)cc2)CC1 | 49 | -47 | 1.1 | 104 | 7 | 142*
CCOC(=O)c1c(NC(=O)CSc2c[nH]c3ccccc23)sc2c1CCCC2 | -10 | -1 | 3.2 | 135* | -40 | 101
CC(=O)Nc1ccc(S(=O)(=O)Nc2cccc(NC(=O)c3ccco3)c2)cc1 | 20 | 8 | 1 | 96 | 5 | 93
COc1cccc(C(=O)Nc2sc3c(c2C#N)CCN(C(C)=O)C3)c1 | -92 | 12 | 1.8 | 88 | 19 | 89
CC/C(=N/NC(=O)c1ccc(Br)o1)c1ccc(Cl)cc1 | -5 | -35 | 1.4 | 111 | -8 | 131*
Cc1ncc(CN2CCCC(CCC(=O)NCc3ccc(F)c(F)c3)C2)s1 (stereo not given) | -11 | -6 | 1 | 101 | 3 | 104
CC(C)(C)c1ccc(/C=C/C(=O)N2CCOCC2)cc1 | 57 | -36 | 2.2 | 114 | -13 | 132*
C=CCSc1n[nH]c(-c2ccc(OCCC)cc2)n1 | 103 | -51 | 3.8* | 99 | 4 | 150*
O=C(C1CC(c2ccc(F)cc2)=NO1)N1CCN(c2ccccc2)CC1 (stereo not given) | 0 | -2 | 1.1 | 100 | 5 | 102
OC1CCCCC1Sc1nc2ccccc2s1 (stereo not given) | 10 | -33 | 2.1 | 105 | -2 | 130*
Cc1ccc2nsnc2c1NC(=O)COc1ccccc1 | 3 | -4 | 1.1 | 104 | 8 | 103
COc1ccc(C2=NN(C(=O)CN3CCOCC3)C(c3nc4ccccc4[nH]3)C2)cc1 (stereo not given) | 122 | -35 | 1.1 | 108 | -10 | 133*
SMILES | APP 5'UTR act | STAT1 inh | NF-kB neuron act | STAT3 activator | STAT3 inh | STAT1 act
CCCCCCCCCC[n+]1cccc2c3ccccc3ccc21 | -24 | 51* | 1.8 | 29 | 87* | 52
O=[N+]([O-])c1cc(Cl)ccc1-c1nc(-c2ccccc2)no1 | 122 | -99 | 13* | 103 | -6 | 188*
COc1ccc(-c2nc(CN3CCCCC3c3nccn3C)c(C)o2)c(C)c1C (stereo not given) | 18 | 5 | 0.96 | 98 | 8 | 95
CCCCN1C(=O)C(O)=C(C(C)=O)C1c1ccccc1[N+](=O)[O-] (stereo not given) | 15 | 6 | 1.1 | 103 | 4 | 93
COCc1cc(C)nc(N/N=C/c2ccc(Cl)c(Cl)c2)c1C#N | -18 | 7 | 1.3 | 99 | -1 | 94
O=C(CSc1nnc(-c2ccco2)o1)c1ccc[nH]1 | 73 | -33 | 2.3 | 111 | -5 | 130*
Clc1ccc(-c2csc(N/N=C\c3cccnc3)n2)cc1 | 22 | -6 | 1.2 | 90 | 12 | 106
Cc1ccc(-n2c(C)cc(C3=NNC(=NC4CC4)SC3)c2C)cc1C | 155* | -24 | 0.58 | 104 | -10 | 122
CSc1ncc(S(=O)(=O)c2ccccc2)c(=O)[nH]1 | 9 | 3 | 1.5 | 100 | 0 | 97
Cc1c(NC(=O)OCCNC(=O)COc2c(Cl)cccc2Cl)sc(=S)n1C | 13 | -7 | 1.1 | 110 | -2 | 107
CCOC(=O)NC(=O)c1cn(CCN(C)C)c(=O)[nH]c1=O | 7 | 3 | 1.2 | 98 | 1 | 97
COc1ccc(/C=N/OCC(=O)Nc2nc3ccccc3s2)cc1 | 2 | -7 | 1 | 104 | -1 | 106
Cc1ccc(N2CC(O)(c3cccs3)[N+]3=C2CCCC3)cc1 (stereo not given) | 4 | 29 | 0.98 | 119 | -9 | 72
O=C(Cc1ccc(Br)cc1)Nc1ccccc1Cl | -5 | 23 | 1.3 | 87 | 19 | 80
O=C(Oc1c(CN2CCOCC2)cc(Cl)c2cccnc12)c1cccs1 | -27 | -8 | 1.1 | 101 | 3 | 104
COCCn1c(C)cc(C2=NNC(=Nc3ccccc3F)SC2)c1C | -52 | 73* | 0.27 | 22 | 94* | 32
CC[n+]1c(/C=C2\C=C(C)CC(C)(C)C2)sc2ccccc21 | -11 | 26 | 1.4 | 60 | 50* | 77
COc1ccc(C(=O)c2cc3cccc(OC)c3o2)cc1 | 99 | -59 | 4.2* | 86 | 21 | 150*
CC(C)(C)C(=O)COC(=O)c1ccccc1O | 9 | -2 | 1.1 | 101 | 2 | 102
COc1ccc(/C=C/C(=O)c2ccc[nH]2)cc1OC | 53 | -32 | 2.6 | 121 | -29 | 130*
COc1cccc(C(=O)/C=C2\Sc3ccccc3N2C)c1 | 214* | -59 | 1 | 96 | 9 | 150*
CC(C)OCCCNc1ncnc2c1cnn2-c1ccccc1 | 194* | -31 | 6* | 83 | 27 | 128
Cc1cc(C(=O)CSc2nc3ccccc3[nH]2)c(C)n1C | 149* | -45 | 4* | 83 | 24 | 142*
COc1ccc(-c2csc(N3N=C(C)C(C)C3=O)n2)cc1 (stereo not given) | 41 | -34 | 2.2 | 101 | 7 | 132*
CC(C)c1ccccc1NC(=O)COC(=O)C1(C)CC1(Cl)Cl (stereo not given) | 30 | 5 | 1.3 | 111 | -11 | 94
